# Tn6 DDE FP – disrupts Tn6 cyclic peptide binding to fibrin D-Dimer-E complex; P02675; 370,000 tested, 0.21% active; inhibition, % at 8.3 µM; Fibrin DD(E) TRITC-Tn6 fluorescence polarization displacement;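 active = inhibition above a per-campaign cutoff: mean of compounds within control limits plus 3 SD, cut at about 15% in these data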;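 note: 0% = median of all compound wells on the plate and 100% = blocking peptide control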
# CAL PDZ FP-1 – inhibitors of human CAL PDZ peptide binding; Q9HD26; purified CAL PDZ, TMR-peptide fluorescence polarization, 1 h; inhibition, % at 20 µM; 330,000 tested, 0.02% active;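 active = highest replicate inhibition of at least 40%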;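 note: plate controls were DMSO neutral control wells for no effect and unlabeled competitor peptide control wells for full effect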
#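 material = purified tagged CAL PDZ domain construct (CerCALP) | buffer or medium = sodium phosphate/NaCl buffer pH 7.4 with TCEP, IgG, Thesit | reagent = TMR-labelled reporter peptide T*-PRC34 bound in PDZ groove | incubation = 1 h room-temperature incubation prior to read | measured by = fluorescence polarization (mP) | evaluation = percent inhibition from loss of millipolarization | control set = unlabelled peptide and DMSO controls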
# CAL PDZ FP-2 – blocks peptide binding to the human CAL PDZ domain | Q9HD26 | AID 602252 | inhibition, % at 24.9 µM | 300,000 tested, 0.92% active | purified CAL PDZ, TMR-peptide fluorescence polarization, 1 h;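 active = mean inhibition of at least 30% with at least half of replicates also reaching 30%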;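 note: 0% = DMSO neutral control and 100% = excess unlabeled competitor peptide PRC23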
# ARNT TACC3 PPI – disruptors of human ARNT/TACC3 interaction; Q9Y6A5; AlphaScreen His-ARNT PAS-B/GST-TACC3 binding, luminescence; TACC3 fragment carries E629A point mutation; inhibition, % at 9.99 µM; 390,000 tested, 0.66% active; AID 623870;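 active = mean inhibition of replicates at least 50% and at least half of replicates each reaching 50%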;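 note: 0% = complete ARNT plus TACC3 wells and 100% = ARNT alone without TACC3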
# GRK2 inh – inhibitors of human GRK2 displacing RNA aptamer | bead flow cytometry, FAM-aptamer displacement from GRK2 | inhibition of aptamer binding, % at 10 µM | 330,000 tested, 0.59% active | AID 488847;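 active = inhibition of aptamer binding above 40%, roughly 3 SD of noise, on plates passing a quality check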;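 note: median bead fluorescence of bound FAM aptamer so fluorescent compounds give negative values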
# Target sequence (P25098 whole entry, looked up): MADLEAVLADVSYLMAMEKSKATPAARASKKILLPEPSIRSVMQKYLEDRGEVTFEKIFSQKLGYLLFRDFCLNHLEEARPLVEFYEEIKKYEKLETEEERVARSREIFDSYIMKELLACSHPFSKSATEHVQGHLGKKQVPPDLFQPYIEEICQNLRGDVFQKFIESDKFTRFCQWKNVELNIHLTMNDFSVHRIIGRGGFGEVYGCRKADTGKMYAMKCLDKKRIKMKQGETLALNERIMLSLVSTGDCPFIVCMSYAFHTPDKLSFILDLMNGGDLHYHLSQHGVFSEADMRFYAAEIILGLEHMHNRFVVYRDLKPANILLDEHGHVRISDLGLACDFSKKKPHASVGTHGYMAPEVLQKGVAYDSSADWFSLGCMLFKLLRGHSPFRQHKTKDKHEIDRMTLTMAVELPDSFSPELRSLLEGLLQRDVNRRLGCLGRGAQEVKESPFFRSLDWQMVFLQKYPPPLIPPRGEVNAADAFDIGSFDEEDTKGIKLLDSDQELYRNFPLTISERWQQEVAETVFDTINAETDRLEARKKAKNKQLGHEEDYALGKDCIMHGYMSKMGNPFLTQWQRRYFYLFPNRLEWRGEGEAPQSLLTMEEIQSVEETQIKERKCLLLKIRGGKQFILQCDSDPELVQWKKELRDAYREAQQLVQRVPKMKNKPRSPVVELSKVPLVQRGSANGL
# DDE Tn7 FP inh – inhibitors of Tn7 peptide binding to human fibrin DD(E) | P02675 | FP displacement of FITC-Tn7 peptide from fibrin DD(E); 0% = median of compound wells per plate | inhibition, % at 8.3 µM | 370,000 tested, 0.13% active | AID 720508;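 active = inhibition above the mean of compounds falling within the control limits plus 3 SD of them, cut at about 14% in these data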;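 note: 0% = plate median of compound wells and 100% = 10 µM Aha-Tn7 peptide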
#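 Also added: labelled Tn7 tracer, 0.1 µM; Assay system: human fibrin DD(E) protein; Amount: 2 µM fibrin DD(E); Schedule: 10 min compound pre-incubation, 3 h probe incubation at room temperature; Repeats: one replicate per compound; Read-out basis: percent inhibition; Measured by: fluorescence polarization of the labelled Tn7 tracer.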
# The depositor's hits bear a star; · = no result given; + = active, no number. An excerpt weighted towards active compounds, which were near 1.8% of everything screened.
SMILES,Tn6 DDE FP,CAL PDZ FP-1,CAL PDZ FP-2,ARNT TACC3 PPI,GRK2 inh,DDE Tn7 FP inh
CN1C(C)(C)CC(=NOC(=O)c2ccccc2)CC1(C)C,-5,0,62*,-5,33,-2
Cc1ccc(S(=O)(=O)N(C)C[C@H]2Oc3ccc(NC(=O)Nc4ccc(C(F)(F)F)cc4)cc3CC(=O)N([C@H](C)CO)C[C@@H]2C)cc1,·,·,·,-7,·,·
CN(C)C(=O)C[C@H]1C[C@@H]2c3cc(NS(=O)(=O)c4ccccc4)ccc3O[C@@H]2[C@@H](CO)O1,·,·,·,-4,·,·
CC[C@]12c3[nH]c4ccc(OC)cc4c3CCN1C(=O)C(CC(=O)NCC13CC4CC(CC(C4)C1)C3)C[C@@H]2C(=O)N1CCN(C(=O)c2ccco2)CC1 (stereo not given in full),·,0,-1,-1,43*,·
O=C(Cn1cncn1)N/N=C/c1ccccc1O,1,-2,0,78*,4,7
COc1ccc(OC)c(NC(=O)c2ccc(NC(C)=O)cc2)c1,5,-1,0,-6,0,2
COC(=O)c1ccc(OC(=O)/C=C/c2ccco2)cc1,1,-2,-3,9,5,-1
Cc1ccc(S(=O)(=O)N2CCCCC2)cc1NC(=O)COC(=O)C1(C)CC1(Cl)Cl (stereo not given),-1,0,67*,-1,2,0
O=C(O)c1cccc(Cn2c(Cl)c(/C=N/NC(=O)c3ccccc3)sc2=O)c1,1,-2,-2,·,3,4
COc1cc([N+](=O)[O-])cc(/C=N\NC(=O)C2COc3ccccc3O2)c1O (stereo not given),-7,-1,-3,72*,0,-9
O=C(C1=NN[C@@H]2C(=O)N(c3cccc(F)c3)C(=O)[C@H]12)c1cnccn1,0,0,·,1,4,0
COCC(=O)N1CCC(Oc2ccc(C(=O)NCCCn3cccn3)cc2)CC1,-7,0,58*,0,0,4
COC(=O)C(CC#Cc1ccc2c(c1)[C@]1(C(=O)N2)[C@H](C(=O)N2CCCCCCC2)[C@H]2C(=O)O[C@H](c3ccccc3)[C@H](c3ccccc3)N2[C@@H]1c1ccc(OCCO)cc1)C(=O)OC,·,·,·,35,·,·
CC(C)NC(=O)Nc1ccc2c(c1)CC(=O)N([C@@H](C)CO)C[C@H](C)[C@@H](CN(C)S(=O)(=O)c1cccs1)O2,·,·,·,-17,·,·
Cc1cc(NC2CCCC2)n2nc(C)c(-c3ccccc3)c2n1,5,-1,32*,-10,0,1
COc1ccc(C(=O)Nc2c(N)nc(SCC(=O)NCC3CCCO3)[nH]c2=O)cc1OC (stereo not given),-1,-1,92*,-3,1,-2
COC(=O)[C@H](Cc1ccccc1)NC(=O)NC(C)CCc1ccccc1 (stereo not given in full),7,·,42*,4,2,3
NS(=O)(=O)c1ccc2nc(NC(=O)c3ccc4c(c3)OCCO4)sc2c1,1,-1,63*,-17,0,3
CCN(CC(=O)Nc1ccc(OC)cc1)C(=O)COc1cccc2c1OC(C)(C)C2,-4,0,-5,·,0,-4
Cc1ccccc1NC(=S)N(Cc1ccco1)C(C)c1cccs1 (stereo not given),4,19,47*,-9,1,4
NS(=O)(=O)c1ccc(NC(=O)c2cccc(Cl)c2)cc1,11,-1,39*,-6,5,0
CC(C)NC(=O)N(C)C[C@H]1Oc2c(NC(=O)NC3CCCCC3)cccc2C(=O)N([C@@H](C)CO)C[C@@H]1C,·,·,·,-8,·,·
CCN(CCn1cccn1)C(=O)c1ccc(OC2CCN(C(=O)COC)CC2)cc1,-7,3,-2,1,2,-12
Oc1[nH]c2ccccc2c1N=NC(=S)N1CCOCC1,·,1,3,66*,0,·
CO[C@H]1CN(C)C(=O)c2ccc(NC(=O)c3ccccc3F)cc2OC[C@H](C)N(C(=O)c2ccccc2F)C[C@@H]1C,·,·,·,-4,·,·
SMILES,Tn6 DDE FP,CAL PDZ FP-1,CAL PDZ FP-2,ARNT TACC3 PPI,GRK2 inh,DDE Tn7 FP inh
O=[N+]([O-])c1cccc(C=NNc2ccc3ccccc3n2)c1O,-3,1,-7,72*,·,8
C[C@H](CO)N1C[C@H](C)[C@H](CN(C)Cc2ccccc2)Oc2ccc(NC(=O)Nc3cccc4ccccc34)cc2C1=O,·,·,·,-23,·,·
CC1CC(C)CN(S(=O)(=O)c2ccc(C(=O)Nc3nnc(C4CC4)o3)cc2)C1 (stereo not given),-1,-3,8,7,0,-2
COc1ccc(C(CC(=O)O)NC(=O)c2ccccc2[N+](=O)[O-])cc1 (stereo not given),-5,0,31*,·,6,0
COc1ccc(CN(C)C[C@@H]2Oc3ccc(NC(=O)Cc4cn(C)c5ccccc45)cc3CC(=O)N([C@H](C)CO)C[C@H]2C)cc1,·,·,·,-4,·,·
O=C(NCC1CCN(C(=O)C(=O)c2cc3ccccc3o2)CC1)c1ccc2c(c1)OCCCO2,-3,·,·,·,·,-2
CN(C)CCCNC(=O)C[C@H]1CC[C@H]2[C@H](COc3ccc(NC(=O)c4ccccc4F)cc3C(=O)N2C)O1,·,·,·,1,·,·
CCOC(=O)N(C)C[C@@H]1OCc2ccccc2-c2ccccc2C(=O)N([C@@H](C)CO)C[C@@H]1C,·,·,·,1,·,·
COc1ccc(NC(=S)N(Cc2ccc(N(C)C)cc2)Cc2ccco2)cc1,-3,0,-5,10,0,-1
COCC(=O)N1CC[C@@H]2[C@@H](CO)N(C)c3ccc(-c4cccc(OC)c4)cc3[C@@H]21,·,·,·,0,·,·
COC(=O)CN1C(=O)NC2(CCCc3ccccc32)C1=O (stereo not given),8,0,-2,-11,1,8
COc1ccc(Oc2ccc(/C=C/C(=O)c3ccc(O)cc3)cc2[N+](=O)[O-])cc1,5,0,61*,20,10,-2
Cc1ccc(O)c(-c2cc(-c3cccc(Br)c3)n[nH]2)c1,-21,0,86*,-3,0,-10
CCNC(=S)NNC(=O)c1ccncc1,-1,0,68*,1,0,3
CO[C@@H]1CN(C)C(=O)c2ccc(NC(=O)C3CCCCC3)cc2OC[C@@H](C)NC[C@@H]1C,·,·,·,-4,·,·
COc1cccc(C=NNC(=O)c2ccncc2)c1O,-1,-1,·,69*,·,0
C/C(=N\NC(=O)c1c[nH]c2ccccc12)c1ccccn1,-8,8,-11,77*,1,-6
COc1ccc(S(=O)(=O)N(C)CC(=O)NCCN2CCOCC2)cc1,5,0,·,-5,1,-5
CN=c1scc(C)n1/N=C/c1ccc(O)cc1,-8,0,·,11,2,2
Cc1ccc(NC(=O)CS(=O)CC(=O)N(c2ccccc2F)C(C)C(=O)NC2CCCC2)cc1 (stereo not given),6,-2,-5,·,1,1
COc1ccc(CCN=C(N)NS(=O)(=O)c2ccc3ccccc3c2)cc1,0,-1,-2,1,1,1
O=C1CCC(=O)N1OCCCOc1ccccc1,3,0,0,-4,0,-5
Cc1cc(NC(=O)c2c(Br)c(C)nn2C)no1,3,0,83*,-6,0,-1
